Measured values taken from ChEMBL document CHEMBL4052614, “Novel 3',5'-diprenylated chalcones inhibited the proliferation of cancer cells in vitro by inducing cell apoptosis and arresting cell cycle phase” (Eur J Med Chem, 2017).
Active and inactive are the calls of the source. No cut-off for these calls is given here.

Assays:
PC-3 [1] = test: Growth inhibition of human PC3 cells at 5 umol/L after 48 hrs by MTT assay relative to control; format: functional; details: PC-3, 48 h, read-out: GI
Method in brief: (§1)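 Cells kept in DMEM/10% FBS at 37 °C, 5% CO2, seeded at 4×10^3–8×10^3 cells/well, 24 h attachment, then 48 h with compound at 5 µmol/L. MTT (5 mg/mL solution) added for 4 h at 37 °C, formazan taken up in DMSO, A490 read. Percent inhibition as mean ± SD of three independent experiments. Doxorubicin as positive control.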

K562 [2] = test: Growth inhibition of human K562 cells at 5 umol/L after 48 hrs by MTT assay relative to control; format: functional; details: K562, 48 h, read-out: GI; method in brief: as §1
HEL [3] = test: Cytotoxicity against HEL cells after 48 hrs by MTT assay; format: functional, cell-based; details: Homo sapiens
Method in brief: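 Cells kept in DMEM/10% FBS at 37 °C, 5% CO2, seeded at 4×10^3–8×10^3 cells/well and left 24 h to adhere. Exposed 48 h to a range of concentrations. MTT (5 mg/mL solution) added for 4 h at 37 °C, formazan dissolved in DMSO, absorbance read at 490 nm. IC50 derived from concentration–inhibition relation. Doxorubicin as positive control.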

PC-3 [4] = test: Induction of morphological changes in human PC3 cells assessed as increase in formation of apoptotic bodies at 5 umol/L after 48 hrs by inverted microscopic method; format: functional, cell-based
Method in brief: (§2)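 PC3 cells were kept in DMEM with 10% FBS, penicillin and streptomycin at 37 °C under 5% CO2, and were passaged at least 3 times after thawing. Cells were seeded at 4 × 10^3 to 8 × 10^3 cells/well and left to adhere for 24 h. They were then exposed to 5 µmol/L compound for 48 h. Morphology was viewed by inverted microscope against DMSO-treated controls.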

K562 [5] = test: Induction of morphological changes in human K562 cells assessed as increase in cell rounding at 5 umol/L after 48 hrs by inverted microscopic method; format: functional, cell-based
Method in brief: (§3)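 Cells cultured in DMEM/10% FBS at 37 °C, 5% CO2. Exposed 48 h to 5 µmol/L compound alongside DMSO controls. Morphology (cell number, rounding, spacing, apoptotic bodies, spindle shape) observed under an inverted microscope with CCD camera.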

MDA-MB-231 [6] = test: Induction of apoptosis in human MDA-MB-231 cells assessed as spindle like formation at 5 umol/L after 48 hrs by inverted microscopic method; format: functional, cell-based; method in brief: as §3
PC-3 [7] = test: Induction of apoptosis in human PC3 cells assessed as spindle like formation at 5 umol/L after 48 hrs by inverted microscopic method; format: functional, cell-based; method in brief: as §3
PC-3 [8] = test: Induction of apoptosis in human PC3 cells assessed as late apoptotic cells at 5 umol/L after 48 hrs by annexin V-FITC/propidium iodide staining based flow cytometry (reference value: 4.7%); format: functional
PC-3 [9] = test: Induction of apoptosis in human PC3 cells assessed as necrotic cells at 5 umol/L after 48 hrs by annexin V-FITC/propidium iodide staining based flow cytometry (reference value: 4.6%); format: functional
MDA-MB-231 [10] = test: Induction of apoptosis in human MDA-MB-231 cells assessed as late apoptotic cells at 5 umol/L after 48 hrs by annexin V-FITC/propidium iodide staining based flow cytometry (reference value: 2.2%); format: functional
K562 [11] = test: Induction of apoptosis in human K562 cells assessed as viable cells at 5 umol/L after 48 hrs by annexin V-FITC/propidium iodide staining based flow cytometry (reference value: 92.6%); format: functional; details: K562, 48 h, read-out: Activity
K562 [12] = test: Induction of apoptosis in human K562 cells assessed as early apoptotic cells at 5 umol/L after 48 hrs by annexin V-FITC/propidium iodide staining based flow cytometry (reference value: 4%); format: functional
K562 [13] = test: Induction of apoptosis in human K562 cells assessed as necrotic cells at 5 umol/L after 48 hrs by annexin V-FITC/propidium iodide staining based flow cytometry (reference value: 1.2%); format: functional
HEL [14] = test: Induction of apoptosis in HEL cells assessed as viable cells at 5 umol/L after 48 hrs by annexin V-FITC/propidium iodide staining based flow cytometry (reference value: 93.1 to 94%); format: functional; details: Homo sapiens, read-out: Activity
HEL [15] = test: Induction of apoptosis in HEL cells assessed as late apoptotic cells at 5 umol/L after 48 hrs by annexin V-FITC/propidium iodide staining based flow cytometry (reference value: 1.6 to 3.3%); format: functional, Homo sapiens
HEL [16] = test: Induction of apoptosis in HEL cells assessed as necrotic cells at 5 umol/L after 48 hrs by annexin V-FITC/propidium iodide staining based flow cytometry (reference value: 0.3 to 1%); format: functional, Homo sapiens
PC-3 [17] = test: Cell cycle arrest in human PC3 cells assessed as increase in G1 phase accumulation at 5 umol/L after 48 hrs by propidium iodide staining based flow cytometric method; format: functional
Method in brief: (§4)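 Cells grown in DMEM with 10% FBS and penicillin/streptomycin at 37 °C, 5% CO2, and passaged at least 3 times after thawing. Treated 48 h at 5 µmol/L, DMSO-treated controls. Harvested by trypsin, PBS-washed, fixed in ice-cold ethanol, blocked 1 h at 4 °C in 5% BSA/PBS, RNase 1 µg/mL 30 min at 37 °C, PI 20 µg/mL final. Phase percentages read from PI histograms. Mean ± SD, three independent experiments.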

PC-3 [18] = test: Cell cycle arrest in human PC3 cells assessed as decrease in S phase accumulation at 5 umol/L after 48 hrs by propidium iodide staining based flow cytometric method; format: functional; method in brief: as §4
PC-3 [19] = test: Cell cycle arrest in human PC3 cells assessed as decrease in G2 phase accumulation at 5 umol/L after 48 hrs by propidium iodide staining based flow cytometric method; format: functional; method in brief: as §4
MDA-MB-231 [20] = test: Cell cycle arrest in human MDA-MB-231 cells assessed as increase in G2 phase accumulation at 5 umol/L after 48 hrs by propidium iodide staining based flow cytometry; format: functional; method in brief: as §4
MDA-MB-231 [21] = test: Induction of morphological changes in human MDA-MB-231 cells assessed as increase in intracellular space at 5 umol/L after 48 hrs by inverted microscopic method; format: functional, cell-based; method in brief: as §3
PC-3 [22] = test: Induction of morphological changes in human PC3 cells assessed as increase in intracellular space at 5 umol/L after 48 hrs by inverted microscopic method; format: functional, cell-based; method in brief: as §2
K562 [23] = test: Induction of morphological changes in human K562 cells assessed as increase in intracellular space at 5 umol/L after 48 hrs by inverted microscopic method; format: functional, cell-based; method in brief: as §3
MDA-MB-231 [24] = test: Induction of apoptosis in human MDA-MB-231 cells assessed as effect on cell adherence at 5 umol/L after 48 hrs by inverted microscopic method; format: functional, cell-based; method in brief: as §3
PC-3 [25] = test: Induction of apoptosis in human PC3 cells assessed as effect on cell adherence at 5 umol/L after 48 hrs by inverted microscopic method; format: functional, cell-based; method in brief: as §3
MDA-MB-231 [26] = test: Potency index, ratio of compound effect to (E)-2-Hydroxy-4,4-dimethoxy-3,5-diprenylchalcone effect for growth inhibition of human MDA-MB-231 cells; format: functional
HEL [27] = test: Potency index, ratio of compound effect to (E)-2-Hydroxy-4,4-dimethoxy-3,5-diprenylchalcone effect for growth inhibition of HEL cells; format: functional, Homo sapiens
MDA-MB-231 [28] = test: Induction of morphological changes in human MDA-MB-231 cells assessed as reduction in number of apoptotic bodies at 5 umol/L after 48 hrs by inverted microscopic method

COc1c(CC=C(C)C)cc(C(=O)/C=C/c2cccnc2)c(O)c1CC=C(C)C
inhibition of growth at 5 µM (PC-3 [1]): 90.4%
inhibition of growth at 5 µM (K562 [2]): 86.2%
Activity (HEL [3]): Dose-dependent effect
IC50 (HEL [3]): 1.85 µM
Activity (PC-3 [4]): Active
Activity (K562 [5]): Active
Activity (MDA-MB-231 [6]): Active
Activity (PC-3 [7]): Active
Activity (PC-3 [8]): 42.7%
Activity (PC-3 [9]): 10.6%
Activity (MDA-MB-231 [10]): 36.8%
viability at 5 µM (K562 [11]): 64%
Activity (K562 [12]): 10.1%
Activity (K562 [13]): 11.3%
viability at 5 µM (HEL [14]): 82.4%
Activity (HEL [15]): 7.1%
Activity (HEL [16]): 4.9%
Activity (PC-3 [17]): Active
Activity (PC-3 [18]): Active
Activity (PC-3 [19]): Active
Activity (MDA-MB-231 [20]): Active
Activity (MDA-MB-231 [21]): Active
Activity (PC-3 [22]): Active
Activity (K562 [23]): Active
Activity (MDA-MB-231 [24]): Active
Activity (PC-3 [25]): Active
Ratio (MDA-MB-231 [26]): 3 - 4
Ratio (HEL [27]): 3 - 4
Activity (MDA-MB-231 [28]): Active
